# From PubChem
# This excerpt belongs to a sample that is enriched for hits.
# CHOP UPR activ – apoptotic UPR (CHOP) activation; CHO-CHOP luciferase reporter, luminescence; percent of tunicamycin response over DMSO baseline; activation, % at 10 µM; 0.34% of 330,000 active;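 active = at 10 µM dose, activation of 40% or more, normalized to positive control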;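 also: 100% = tunicamycin at 10 µg/mL and 0% = DMSO alone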
#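 assay system = CHO CHOP reporter cells | amount = 500 CHO-CHOP cells per well | buffer or medium = F12 with 10% FBS | incubation = 16-18 h cell attachment, then 6 h compound exposure, 37 °C | detection = luminescence read with Steady-Glo | read-out = percent activation relative to tunicamycin control | controls = tunicamycin high control, DMSO low control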
# UPR XBP1 act – adaptive UPR (XBP1) activation. CHO-XBP1 luciferase reporter, IRE1-XBP1 UPR activation, luminescence; percent of tunicamycin response, DMSO as zero. activation, % at 20 µM. 0.33% of 330,000 active;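 active = versus positive control, 20 µM dose yields 30% or more activation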;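 also: 100% = tunicamycin at 10 µg/mL and 0% = DMSO only wells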
#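 Assay system: IRE1-XBP1 luciferase reporter CHO line. Input: 1000 cells/well. Buffer or medium: F12 with 10% serum. Doses: 20 µM, 1% DMSO. Times: overnight seeding at 37 °C, 6 h compound treatment at 37 °C. Technique: Steady-Glo luciferase glow luminescence, 10 min after reagent addition.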
# Tb MetRS inh – blocks T. brucei methionyl-tRNA synthetase activity; purified T. brucei MetRS, ATP depletion, Kinase-Glo luminescence; AID 624268; 0.4% of 360,000 active; inhibition, % at 11.9 µM;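 active = inhibition above a per-plate cutoff of the control wells' mean inhibition plus 3 SD, cut at about 5.5% in these data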;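 also: 0% = DMSO wells median and 100% = median of wells with control inhibitor compound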
#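 Measured by: Kinase-Glo luciferase luminescence reporting remaining unconsumed ATP. Material: purified T. brucei MetRS enzyme. Doses: 11.9 µM compound single dose, 0.9% DMSO. Medium: HEPES buffer containing pyrophosphatase, BSA, spermine, DTT. Times: 15 min preincubation, 2 h reaction, all 25 °C. Reagent: methionine, ATP and bulk E. coli tRNA.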
# CHOP inhibitor – blocks CHOP induction under ER stress. CHO-K1 CHOP-promoter luciferase, tunicamycin-induced, 15-18 h. inhibition, % at 10 µM. 3.8% of 220,000 active;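 active = compounds that reduced the stress-induced luciferase reporter signal by more than about 70% of percent inhibition, limit read from the data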;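 also: 0% = tunicamycin plus vehicle and 100% = wells without tunicamycin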
# V-ATPase pHluor – yeast V-ATPase proton transport regulation by pHLuorin | S. cerevisiae, pHLuorin cytosolic pH fluorescence | response, % at 10 µM | 0.37% of 350,000 active | AID 504577; in the data active = response mostly above about 7.3%, no sharp cut-off; inactive = mostly below about 5.4%; also: actives read high
# * marks the source's active call; other numbers are inactive results; nt = not tested or not shown.
SMILES,CHOP UPR activ,UPR XBP1 act,Tb MetRS inh,CHOP inhibitor,V-ATPase pHluor
Cc1ccc2nc3cc([N+](=O)[O-])cc([N+](=O)[O-])c3cc2c1,nt,nt,0,95*,9
Cc1cc(S(=O)(=O)c2ccc([N+](=O)[O-])cn2)ccc1Br,-10,-10,-1,nt,8.7*
O=c1c2cc(Cl)ccc2[nH]c(=S)n1Cc1cccs1,1,1,0,97*,-2
Cc1cc(C)nc(NC(=S)NC(=O)c2ccccc2F)n1,1,-1,0,nt,5
COc1ccc(N2CCN(C(=O)c3cc(=O)c4cc(C)ccc4o3)CC2)cc1,1,0,-1,nt,-4
O=C(COC(=O)c1ccccc1NCCO)Nc1cc(C(F)(F)F)ccc1N1CCOCC1,1,2,0,nt,-1
CCc1cc2cc(C)c(C)cc2nc1SCC(=O)Nc1cc(C)on1,1,1,0,89*,1
CC(C)N1CCc2c(sc(NC(=O)CCS(=O)(=O)c3ccccc3)c2C#N)C1,0,-3,0,nt,-1
O=C(Nc1ccc2c(c1)C(=O)N(CC1CCCO1)C2=O)c1ccc(Cl)c(Cl)c1 (stereo not drawn),2,1,-1,91*,1
Cc1ccc(OCC(=O)Nc2ccc(-c3nc4ncccc4o3)cc2)c(C)c1,-1,-2,0,84*,-2
COC(=O)c1c(N)c(C#N)c2n1CCCCC2,1,0,0,8,-2
CCN(CC)S(=O)(=O)c1cccc(NC(=O)CSc2nnc(N)s2)c1,0,-3,0,-9,1
CC(C)C1C(c2ccccc2)NC(c2ccccc2)CC1(O)c1ccc(F)cc1 (stereo not drawn),1,-2,0,80*,1
CCCCn1c(NC(=O)c2ccc(F)cc2)c(C#N)c2nc3ccccc3nc21,2,96*,nt,nt,nt
CCOc1ccc(-c2csc3nc[nH]c(=O)c23)cc1,2,0,-1,nt,0
OC(CN(c1ccccc1)c1ccccc1)Cn1cnc2ccccc21 (stereo not drawn),0,-2,-1,92*,0
CCSc1nc(C)cc(C)c1S(=O)(=O)c1ccccc1C,1,-5,-1,71*,0
CCC(CC)C(=O)Nc1nnc(S(=O)(=O)Nc2ccccc2C)s1,-2,-4,0,nt,0
CSc1ncccc1C(=O)OCC(=O)Nc1cc(C(F)(F)F)ccc1N1CCOCC1,-3,5,-1,71*,-1
COc1ccccc1OC(=O)c1cc2ccccc2oc1=O,2,-1,0,nt,-3
O=C1NC[C@H](CCCCN2CCN(Cc3ccccc3)C(=O)C2=O)N(Cc2ccccc2)C1=O,nt,nt,0,nt,nt
CCCNC(=O)NC(=O)COC(=O)c1ccc(OC)c(S(=O)(=O)N2CCCc3ccccc32)c1,1,1,0,10,0
COc1ccccc1-[n+]1c(C)cc(/C=C2\Sc3ccccc3N2C)cc1C,13,2,0,82*,-1
Cc1cccc(CC(=O)NCC2CCCCC2)c1,8,1,0,nt,4
CCCOc1ccc2cc(-c3ccccn3)c(=O)oc2c1,-9,-6,-1,71*,1
SMILES,CHOP UPR activ,UPR XBP1 act,Tb MetRS inh,CHOP inhibitor,V-ATPase pHluor
Cc1cc(C(=O)Nc2cccc(C(=O)O)c2)c(C)o1,0,-2,0,15,1
Cc1ccc(OCc2nc(C#N)c(NCCCn3ccnc3)o2)cc1,0,1,2,-7,4
Cc1ccc(NS(=O)(=O)c2ccc(NC(=O)c3cccs3)cc2)cc1,-2,-4,0,77*,0
CC1CCC(C(C)C)C(OCC(O)CNC(C)c2ccccc2)C1 (stereo not drawn),-1,4,-1,93*,3
CC(C)c1ccc(N2C(=NC(=O)C3CCCO3)SC3CS(=O)(=O)CC32)cc1 (stereo not drawn),-2,-4,0,nt,2
O=C(NCCCN1CCOCC1)c1ccc(-n2nc(C(F)(F)F)cc2-c2cccs2)cc1,-1,1,-1,76*,-2
CCc1cc(=O)oc2cc(C)cc(OC(C)C(=O)NCCN3CCOCC3)c12 (stereo not drawn),-1,-2,0,nt,-3
Cc1ccc(-c2nc(CS(=O)(=O)CC(=O)N3CCc4ccccc4C3)c(C)o2)cc1,-1,-1,0,72*,-6
CN(C)c1nc(N)nc(CSc2nc3c(c(=O)n(C)c(=O)n3C)n2Cc2ccccc2F)n1,-1,-2,0,72*,1
